The source made the active and inactive calls. The rule behind the calls is not given here.
How the values were obtained:
[1] = system: Rattus norvegicus; assay: Antihypertensive activity in spontaneous hypertensive rat model assessed as decrease in blood pressure at 100 mg/kg, po administered for 2 to 4 days measured on day 2 to day 4; type: functional
In short: (§1)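 SHR, 4–6 per drug, were dosed daily by gavage for 2 or 4 consecutive days in 3% cornstarch, 5% PEG-400 and 1 drop Tween 80 per mL. After 1 h acclimation, systolic pressure was read by tail-cuff (inflated to 250 mmHg, then lowered; pulse reemergence), at least three readings, at 1, 2, 3 and 24 h post-dose. The peak fall is scored: +, <20 mm up to >80 mm.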

[2] = system: Rattus norvegicus; assay: Toxicity in spontaneous hypertensive rat model at 100 mg/kg, po administered for 2 to 4 days; type: organism-based; set-up: dose 100 mg/kg, route oral; conditions: in vivo
[3] = system: Rattus norvegicus; assay: Antihypertensive activity in spontaneous hypertensive rat model assessed as decrease in blood pressure at 30 mg/kg, po administered for 2 to 4 days measured on day 2 to day 4; type: functional
[4] = system: Squirrel monkey; assay: Toxicity in normotensive squirrel monkey model assessed as change in heart rate at 100 mg/kg, po qd measured on day 2; type: organism-based, Saimiri sciureus; set-up: dose 100 mg/kg, route oral; conditions: in vivo
In short: (§2)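 Heart rate in restrained, tail-warmed squirrel monkeys was counted manually from the tail-cuff pressure record. Daily gavage used a suspension in 3% cornstarch, 5% PEG-400 and 1 drop Tween 80 per 10 mL. Monitoring was at 1.5, 3, 5 and 24 h after each dose, and the peak change per administration is reported. Paired t test.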

[5] = system: Canis familiaris; assay: Antihypertensive activity in unanesthetized renal hypertensive Mongrel dog model assessed as change in mean blood pressure at 60 mg/kg, po qd measured on day 3; type: functional, Canis lupus familiaris
In short: (§3)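 Conscious renal hypertensive dogs. Blood pressure recorded through a hypodermic needle and tubing to a pressure transducer; heart rate counted by hand. Solid drug given orally once daily in gelatin capsule. Pressures read at 1.5, 3, 6 and 24 h after each dose; maximum changes in pressure and heart rate over each daily session reported.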

[6] = system: Canis familiaris; assay: Toxicity in unanesthetized renal hypertensive Mongrel dog model assessed as change in heart rate at 60 mg/kg, po qd measured on day 3; type: organism-based, Canis lupus familiaris; set-up: dose 60 mg/kg, route oral; conditions: in vivo; in short: as §3
[7] = system: Canis familiaris; assay: Toxicity in unanesthetized renal hypertensive Mongrel dog model assessed as emesis at 60 mg/kg, po qd measured on day 1 to 4; type: organism-based, Canis lupus familiaris; set-up: dose 60 mg/kg, route oral; conditions: in vivo
[8] = system: Squirrel monkey; assay: Toxicity in normotensive squirrel monkey model assessed as emesis at 30 mg/kg, po qd measured on day 1; type: organism-based, Saimiri sciureus; set-up: dose 30 mg/kg, route oral; conditions: in vivo
[9] = system: Canis familiaris; assay: Toxicity in unanesthetized renal hypertensive Mongrel dog model assessed as change in heart rate at 60 mg/kg, po qd measured on day 2; type: organism-based, Canis lupus familiaris; set-up: dose 60 mg/kg, route oral; conditions: in vivo; in short: as §3
[10] = system: Canis familiaris; assay: Antihypertensive activity in unanesthetized renal hypertensive Mongrel dog model assessed as change in mean blood pressure at 60 mg/kg, po qd measured on day 1; type: functional, Canis lupus familiaris; in short: as §3
[11] = system: Squirrel monkey; assay: Toxicity in normotensive squirrel monkey model assessed as emesis at 100 mg/kg, po qd measured on day 2; type: organism-based, Saimiri sciureus; set-up: dose 100 mg/kg, route oral; conditions: in vivo
[12] = system: Squirrel monkey; assay: Antihypertensive activity in normotensive squirrel monkey model assessed as decrease in systolic blood pressure at 30 mg/kg, po qd measured on day 1 by sphygmomanometry; type: functional, Saimiri sciureus, Artery
In short: (§4)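 Squirrel monkeys of either sex restrained in primate chairs, tails warmed by infrared lamp. Systolic pressure taken indirectly by tail-base occlusion cuff with pulse transducer; heart rate counted by hand from the pressure trace. Daily gavage of a suspension in 3% cornstarch, 5% PEG-400 and 1 drop Tween 80 per 10 mL. Read at 1.5, 3, 5 and 24 h; peak change per dose; paired t test.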

[13] = system: Canis familiaris; assay: Toxicity in unanesthetized renal hypertensive Mongrel dog model assessed as change in heart rate at 60 mg/kg, po qd measured on day 1; type: organism-based, Canis lupus familiaris; set-up: dose 60 mg/kg, route oral; conditions: in vivo; in short: as §3
[14] = system: Canis familiaris; assay: Antihypertensive activity in unanesthetized renal hypertensive Mongrel dog model assessed as change in mean blood pressure at 60 mg/kg, po qd measured on day 2; type: functional, Canis lupus familiaris; in short: as §3
[15] = system: Squirrel monkey; assay: Antihypertensive activity in normotensive squirrel monkey model assessed as decrease in systolic blood pressure at 100 mg/kg, po qd measured on day 2 by sphygmomanometry; type: functional, Saimiri sciureus, Artery
In short: (§5)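 Restrained squirrel monkeys of either sex with tails warmed by infrared lamp. Systolic pressure was measured indirectly with a tail-base occlusion cuff and pulse transducer. Doses were given daily by gavage as a suspension in 3% cornstarch, 5% PEG-400 and 1 drop Tween 80 per 10 mL. Readings were taken 1.5, 3, 5 and 24 h post-dose. Values are the peak change after each dose, analysed by paired t test.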

[16] = system: Squirrel monkey; assay: Toxicity in normotensive squirrel monkey model assessed as change in heart rate at 30 mg/kg, po qd measured on day 1; type: organism-based, Saimiri sciureus; set-up: dose 30 mg/kg, route oral; conditions: in vivo; in short: as §4
[17] = system: Squirrel monkey; assay: Antihypertensive activity in normotensive squirrel monkey model assessed as decrease in systolic blood pressure at 100 mg/kg, po qd measured on day 3 by sphygmomanometry; type: functional, Saimiri sciureus, Artery; in short: as §5
[18] = system: Rattus norvegicus; assay: Antihypertensive activity in spontaneous hypertensive rat model assessed as decrease in blood pressure at 200 mg/kg, po administered for 2 to 4 days measured on day 2 to day 4; type: functional; in short: as §1
[19] = system: Squirrel monkey; assay: Antihypertensive activity in normotensive squirrel monkey model assessed as decrease in systolic blood pressure at 100 mg/kg, po qd measured on day 1 by sphygmomanometry; type: functional, Saimiri sciureus, Artery; in short: as §5
[20] = system: Canis familiaris; assay: Toxicity in unanesthetized renal hypertensive Mongrel dog model assessed as change in heart rate at 30 mg/kg, po qd measured on day 3; type: organism-based, Canis lupus familiaris; set-up: dose 30 mg/kg, route oral; conditions: in vivo
In short: (§6)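 Heart rate in unanesthetized renal hypertensive dogs was counted manually from the transducer-recorded arterial pressure trace. Oral dosing was once daily as solid in a gelatin capsule. Readings were at 1.5, 3, 6 and 24 h post-dose, and the maximum change per daily session is reported.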

[21] = system: Canis familiaris; assay: Toxicity in unanesthetized renal hypertensive Mongrel dog model assessed as change in heart rate at 30 mg/kg, po qd measured on day 2; type: organism-based, Canis lupus familiaris; set-up: dose 30 mg/kg, route oral; conditions: in vivo; in short: as §6
[22] = system: Rattus norvegicus; assay: Toxicity in spontaneous hypertensive rat model assessed as bradycardia at 200 mg/kg, po administered for 2 to 4 days; type: organism-based; set-up: dose 200 mg/kg, route oral; conditions: in vivo
In short: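 Heart rate in SHR was counted from tail-cuff pressure pulses after 1 h acclimation. Rats (4–6 per drug) were gavaged daily for 2 or 4 days at 100 mg/kg (sometimes 200 mg/kg) in 3% cornstarch, 5% PEG-400 and 1 drop Tween 80 per mL. Recordings were at 1, 2, 3 and 24 h after each dose.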

[23] = system: Squirrel monkey; assay: Toxicity in normotensive squirrel monkey model assessed as change in heart rate at 100 mg/kg, po qd measured on day 3; type: organism-based, Saimiri sciureus; set-up: dose 100 mg/kg, route oral; conditions: in vivo; in short: as §2
[24] = system: Canis familiaris; assay: Toxicity in unanesthetized renal hypertensive Mongrel dog model assessed as emesis at 30 mg/kg, po qd measured on day 1 to 4; type: organism-based, Canis lupus familiaris; set-up: dose 30 mg/kg, route oral; conditions: in vivo
[25] = system: Squirrel monkey; assay: Toxicity in normotensive squirrel monkey model at 100 mg/kg, po qd measured on day 3; type: organism-based, Saimiri sciureus; set-up: dose 100 mg/kg, route oral; conditions: in vivo
[26] = system: Squirrel monkey; assay: Toxicity in normotensive squirrel monkey model assessed as change in heart rate at 100 mg/kg, po qd measured on day 1; type: organism-based, Saimiri sciureus; set-up: dose 100 mg/kg, route oral; conditions: in vivo; in short: as §2
[27] = system: Canis familiaris; assay: Antihypertensive activity in unanesthetized renal hypertensive Mongrel dog model assessed as change in mean blood pressure at 30 mg/kg, po qd measured on day 1; type: functional, Canis lupus familiaris
In short: (§7)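 Unanesthetized renal hypertensive dogs. Arterial pressure was recorded via a hypodermic needle and polyethylene tubing to a pressure transducer. Drug was given orally once daily as solid in a gelatin capsule. Pressure was determined 1.5, 3, 6 and 24 h after each dose, and the maximum change over each daily monitored session is reported.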

[28] = system: Canis familiaris; assay: Antihypertensive activity in unanesthetized renal hypertensive Mongrel dog model assessed as change in mean blood pressure at 30 mg/kg, po qd measured on day 3; type: functional, Canis lupus familiaris; in short: as §7
[29] = system: Canis familiaris; assay: Antihypertensive activity in unanesthetized renal hypertensive Mongrel dog model assessed as change in mean blood pressure at 30 mg/kg, po qd measured on day 2; type: functional, Canis lupus familiaris; in short: as §7
[30] = system: Canis familiaris; assay: Toxicity in unanesthetized renal hypertensive Mongrel dog model assessed as change in heart rate at 30 mg/kg, po qd measured on day 1; type: organism-based, Canis lupus familiaris; set-up: dose 30 mg/kg, route oral; conditions: in vivo; in short: as §6

## O=C([O-])c1ccc(S(=O)(=O)Cc2cccc(C(F)(F)F)c2)cn1.[Na+]
[1]
  Activity: <20 mmHg

## O=C([O-])c1ccc(SCc2cccc(Br)c2)cn1.[Na+]
[1]
  Activity: >60 mmHg

## CC(Sc1ccc(C(=O)O)nc1)c1cccc(Cl)c1 (centres undefined)
[1]
  Activity: <20 mmHg

## O=C([O-])c1ccc(Sc2ccc(Cl)cc2)cn1.[Na+]
[2]
  Activity: Toxic
[3]
  Activity: <20 mmHg

## CCCCc1ccc(C(=O)O)nc1 [FUSARIC ACID]
[4]
  Activity: 10 bpm
[5]
  Activity: -30 mmHg
[6]
  Activity: 33 bpm
[7]
  Activity: Toxic
[1]
  Activity: >60 mmHg
[8]
  Activity: Non-toxic
[9]
  Activity: 35 bpm
[10]
  Activity: -50 mmHg
[11]
  Activity: Non-toxic
[12]
  Activity: -28 mmHg
[13]
  Activity: 32 bpm
[14]
  Activity: -45 mmHg
[15]
  Activity: -53 mmHg
[16]
  Activity: -20 bpm

## CCCCS(=O)(=O)c1ccc(C(=O)O)nc1
[1]
  Activity: inactive

## O=C(O)c1ccc(SCc2cccc(C(F)(F)F)c2)cn1
[17]
  Activity: -25 mmHg
[4]
  Activity: -26 bpm
[18]
  Activity: >80 mmHg
[19]
  Activity: -27 mmHg
[20]
  Activity: -12 bpm
[21]
  Activity: 9 bpm
[22]
  Activity: Toxic
[23]
  Activity: -20 bpm
[1]
  Activity: >40 mmHg
[24]
  Activity: Non-toxic
[25]
  Activity: Toxic
[26]
  Activity: -40 bpm
[27]
  Activity: 12 mmHg
[28]
  Activity: 24 mmHg
[15]
  Activity: -25 mmHg
[29]
  Activity: 22 mmHg
[30]
  Activity: 5 bpm

## O=C(O)c1ccc([S+]([O-])Cc2ccc(Cl)cc2)cn1 (centres undefined)
[1]
  Activity: >20 mmHg

## O=C(O)c1ccc(SCCCCl)cn1
[1]
  Activity: >20 mmHg

From ChEMBL document CHEMBL3272092, “Synthesis and antihypertensive activity of 5-thio-2-pyridinecarboxylic acid derivatives” (J Med Chem, 1978)
